Source: PubChem BioAssay (The Scripps Research Institute Molecular Screening Center)
VIM-2 inh = blocks Pseudomonas aeruginosa VIM-2 metallo-beta-lactamase; purified VIM-2, nitrocefin hydrolysis, epi-absorbance fluorescence; inhibition, % at 5.6 µM; 290,000 tested, 0.89% active;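 active = inhibition above the mean of all tested compounds plus 3 SD, cutoff set per screening run, cut at about 7.5% in these data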;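 also: red hydrolysis product quenches plate fluorescence so inhibitors raise well fluorescence; 0% = enzyme with DMSO and 100% = DMSO without enzyme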
PKA-R1A act = activators of PKA-R1A complex. P00514+P68181. 340,000 tested, 0.083% active. PKA-R1A dissociation, Cy5-IP20 fluorescence polarization; scaled: DMSO 0%, 113 µM cGMP 100%. activation, % at 11.4 µM;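 active = percent activation above the mean of all tested compounds plus 3 SD, cut at about 19% in these data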;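 also: higher means more PKAc released from R1A so a rise in polarization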
MsrA inh = bovine MsrA inhibition | purified bovine MsrA, absorbance read-out | inhibition, % at 15.5 µM | 360,000 tested, 0.75% active | AID 651718; in the data active = inhibition above about 4.5%;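 also: 0% = vehicle wells with enzyme and 100% = reference inhibitor wells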
bovine MsrA act = activators of bovine methionine sulfoxide reductase A. purified bovine MsrA, absorbance read-out. activation, % at 10.6 µM. 360,000 tested, 0.3% active. AID 602163; in the data active = activation above about 7.5%;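 also: 0% = vehicle and 100% = reference activator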
PKA-R2B activ = activates the human PKA-R2B holoenzyme complex; P22694+P31323; 340,000 tested, 0.079% active; AID 504700; activation, % at 11.4 µM; PKA-R2B holoenzyme dissociation, Cy5-IP20 fluorescence polarization; R2B truncated from residue 108, S112A mutant; 0% DMSO only, 100% 113 µM cGMP;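 active = activation above a cutoff set at the mean over all compounds plus 3 SD, cut at about 18% in these data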;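 also: higher means more holoenzyme dissociation and a rise in polarization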
Target sequence (P31323 whole entry, looked up, other chains not shown, the tested form may be a part): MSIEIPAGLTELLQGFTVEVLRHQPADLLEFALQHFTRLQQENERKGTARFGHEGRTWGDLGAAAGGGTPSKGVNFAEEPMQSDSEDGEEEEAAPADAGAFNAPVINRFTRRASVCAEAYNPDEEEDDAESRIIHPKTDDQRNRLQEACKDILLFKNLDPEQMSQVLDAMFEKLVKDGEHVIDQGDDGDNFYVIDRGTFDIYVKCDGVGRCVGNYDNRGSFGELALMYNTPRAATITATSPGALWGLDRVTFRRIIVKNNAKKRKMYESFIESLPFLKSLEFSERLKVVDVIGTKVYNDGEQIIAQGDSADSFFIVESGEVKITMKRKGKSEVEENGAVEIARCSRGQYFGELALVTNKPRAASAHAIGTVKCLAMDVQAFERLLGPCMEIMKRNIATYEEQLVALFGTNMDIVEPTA
IMP-1 inhibitor = blocks Pseudomonas aeruginosa IMP-1 metallo-beta-lactamase. 290,000 tested, 0.45% active. purified IMP-1, nitrocefin hydrolysis, epi-absorbance fluorescence. inhibition, % at 5.6 µM;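 active = inhibition above the mean plus 3 SD of all compounds in the same screening run, cut at about 4.5% in these data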;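 also: 0% = IMP-1 with DMSO and 100% = DMSO wells lacking enzyme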
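system = purified recombinant IMP-1 beta-lactamase | amount = 0.2 nM IMP-1, as dispensed | medium = HEPES buffer pH 7.1 with ZnSO4 and Brij 35 | times = 25 °C, 15 min preincubation, 25 min reaction | detection = plate fluorescence quenching by hydrolysis product, ex 480/em 530 nm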
Numbers without * were called inactive; / = no result shown; ! = not active in a repeat. In the library only some 2.1% were active in any assay of this set; here they are far more common.

SMILES	VIM-2 inh	PKA-R1A act	MsrA inh	bovine MsrA act	PKA-R2B activ	IMP-1 inhibitor
COC(=O)Nc1nnc(COc2cccc(C)c2)s1	-3	0	1	-2	-5	-5
COc1ccc(NC(=O)CN(C)C(=O)/C=C/c2cn(-c3ccccc3)nc2-c2ccc(F)cc2)cc1	/	-7	3	1	-14	/
CCOC(=O)/C(N=Nc1sc(C(=O)OC)c(C)c1C(=O)OCC)=C(\O)CCl	0	9	2	-3	0	4.7*
CCOc1ccc2c(c1)c1nc3ccccc3nc1n2C	8.4*	3	1	-7	-3	0
CCOC(=O)c1ccccc1N/C=C1\CCCC1=O	12*	3	2	-4	-5	-2
CC(O)(CS(=O)(=O)Cc1ccccc1)C(=O)Nc1ccc(C(F)(F)F)cc1 (stereo unspecified)	-3	5	1	-4	12	-4
COc1ccc(OC)c(NC(=O)C2(C)CCN2Cc2ccccc2OC(F)F)c1 (stereo unspecified)	/	/	1	-1	/	/
COc1cc(/C=N/NC(=O)c2ccc(NC(=O)C3CCCCC3)cc2)ccc1O	-3	-9	4	-6	-2	-4
O=C(OCCN1CCOCC1)c1cccnc1	-1	-11	3	-14	4	8.4*!
COc1ccc(N=Cc2c(O)[nH]c3ccccc23)cc1	-1	4	3	-2	-1	-3
COC(=O)c1c(-c2cccnc2)csc1NC(=O)c1cc(C)on1	9.7*	6	1	-4	-6	-3
Cc1cc(/C=C(\C#N)C(=O)Nc2ccc(F)cc2)c(C)n1-c1ccc(N2CCOCC2)c([N+](=O)[O-])c1	1	1	-1	0	-2	5.0*
CC(=O)C1=C(C)N(Cc2ccc(Br)cc2)C(=S)NC1c1cccc(Br)c1 (stereo unspecified)	/	/	1	/	/	/
CCN(CC)c1nc(N)c2c(N)nc3c(c2c1C#N)CC(c1ccccc1)O3 (stereo unspecified)	-4	10	6.3*	-1	7	-5
CCN(CC)S(=O)(=O)c1ccc(N=Nc2c(C)[nH]n(C(N)=S)c2=O)cc1	-5	1	4.5*	-12	-2	-5
C[C@H]1NC(=O)[C@@]2(C)[C@H](c3ccccc3)[C@H]3COc4ccccc4[C@@H]3N2C1=O	/	-6	0	1	5	/
CCSc1nc(N)c(C#N)c(-c2ccco2)c1C#N	4	-7	1	-1	0	4.5*
CN(CC(=O)Nc1c(Cl)cccc1Cl)C(=O)c1ccccc1SCC(=O)N1CCCC1	-3	0	-1	-1	-2	-5
COC(=O)C1=C(Nc2ccccc2NC(=O)CCCC(=O)O)CSC1	1	/	0	-3	/	4.5*
CCCNC(=O)C1(C)CCCN(Cc2ccc(-c3ccccn3)cc2)C1 (stereo unspecified)	/	/	1	-7	/	/
CC(=O)NNC(=O)c1sc(=S)n2c1[nH]c(=O)c1sccc12	23*	-10	0	-4	-10	-1
Cc1ccc(F)c([C@H]2[C@@H]3C=CCC[C@@]3(C)C(=O)N2Cc2ccccc2)c1	/	-10	-1	-10	4	/
COC(=O)c1c(NC(=O)CC2Nc3cc(C)c(C)cc3NC2=O)sc(C)c1C (stereo unspecified)	-1	4	/	-2	2	4.6*
COc1ccc(-c2nn(C)c(=O)c3ccccc23)cc1CNC(=O)c1ccco1	8.9*	3	-1	-2	-6	0
COc1cc(/C=C(\C#N)c2nnc(N3CCOCC3)n2-c2ccccc2)ccc1O	-1	-15	4.6*	-10	-10	1
O=C(CN1C(=O)C(c2ccccc2)Oc2cccnc21)NCc1ccccc1F (stereo unspecified)	0	1	2	0	1	54*
CC(CC1C(C#N)=C(N)SC(N)=C1C#N)c1ccccc1 (stereo unspecified)	-2	-6	2	-2	-6	5.1*
O=C1C(Cl)=C(Nc2ccccc2O)C(=O)N1c1ccccc1	9.3*	-6	0	-1	18	-5
COc1ccc(-n2c(SCC(=O)NCc3ccco3)nc3sc4c(c3c2=O)CCN(C)C4)cc1	-1	-7	3	-5	10	-2
CC(C)CCn1c(=O)c2sccc2n2c(CCCC(=O)N3CCN(c4ccccn4)CC3)nnc12	8.6*	-1	-1	1	0	-2
